# Results gathered from unrelated publications.
# Protocols differ between the studies behind these lines.
# Target: Phosphatidylinositol 4-phosphate 5-kinase type-1 gamma (PIP5K1C, Homo sapiens, UniProt O60331)
SMILES,effect on,action,technique,tested at,quantity,result
CS(=O)(=O)Nc1cccc(-c2csc(NC(=O)CSc3nc4nccnc4c(=O)n3CCc3ccccc3)n2)c1,enzyme activity,inhibitor,,10 µM,inhibition,0%
Cc1cnc(NC2CCOCC2)nc1-n1cnc(C(=O)NC(CN)c2cc(F)cc(Cl)c2)c1 (centres unmarked),enzyme activity,inhibitor,radiometric,1 µM,remaining activity,96%
Nc1ncnc2occ(-c3ccc(NC(=O)Nc4cc(C(F)(F)F)ccc4F)cc3)c12,cell-free assay,,,20 µM,remaining signal,0%
CC1=C(C#N)C(c2ccc3c(c2)c(NC(=O)c2ccccc2C)nn3C)C(C#N)=C(C)N1,cell-free assay,,competition with immobilised ligand,1 µM,remaining binding,91%
CN1CC(Oc2cnc(C#N)cc2-c2ccn3nc(NC(=O)C4CC4)cc3c2)C1,enzyme activity,inhibitor,,1 µM,inhibition,-3%
Cc1cc(NC(=O)c2cccc3cc(-c4cccc5[nH]nc(N)c45)ccc23)ccc1F,enzyme activity,inhibitor,,0.1 µM,activity vs control,110%
Cc1ccc(C(=O)Nc2ccc(CN3CCN(C)CC3)c(C(F)(F)F)c2)cc1C#Cc1cnc2cccnn12,cell-free assay,,,23.5 nM,remaining signal,100%
O=C(CSc1nc2nccnc2c(=O)n1CCc1ccccc1)Nc1nccs1,enzyme activity,inhibitor,,10 µM,inhibition,12%
COc1cc(Cl)c(C(=O)N[C@@H](CN[C@H]2CC[C@@H](N)CC2)Cc2ccc(C#N)cc2)cc1-c1ccc(CN[C@H](C)c2ccc(C)cc2)o1,enzyme activity,inhibitor,,1 µM,remaining activity,96%
CNCc1ccccc1-c1csc([C@@H](C)Nc2nc(C)nc3cc(OC)c(OC)cc23)c1,cell-free assay,,competition with immobilised ligand,1 µM,remaining binding,88%
Cc1ccc(NC(=O)c2ccc(C)c(C(F)(F)F)c2)cc1C#Cc1nn(C2CCC(O)CC2)c2ncnc(N)c12 (centres unmarked),cell-free assay,,,10 µM,remaining signal,98%
